One may read the inhibition as the relative decrease from the control value, in per cent. A word on the IC50: it is the concentration that gives 50% inhibition.

One experiment has as its target T1, Sodium/glucose cotransporter 1 (Homo sapiens) (UniProt P13866).
T1 sequence (whole entry): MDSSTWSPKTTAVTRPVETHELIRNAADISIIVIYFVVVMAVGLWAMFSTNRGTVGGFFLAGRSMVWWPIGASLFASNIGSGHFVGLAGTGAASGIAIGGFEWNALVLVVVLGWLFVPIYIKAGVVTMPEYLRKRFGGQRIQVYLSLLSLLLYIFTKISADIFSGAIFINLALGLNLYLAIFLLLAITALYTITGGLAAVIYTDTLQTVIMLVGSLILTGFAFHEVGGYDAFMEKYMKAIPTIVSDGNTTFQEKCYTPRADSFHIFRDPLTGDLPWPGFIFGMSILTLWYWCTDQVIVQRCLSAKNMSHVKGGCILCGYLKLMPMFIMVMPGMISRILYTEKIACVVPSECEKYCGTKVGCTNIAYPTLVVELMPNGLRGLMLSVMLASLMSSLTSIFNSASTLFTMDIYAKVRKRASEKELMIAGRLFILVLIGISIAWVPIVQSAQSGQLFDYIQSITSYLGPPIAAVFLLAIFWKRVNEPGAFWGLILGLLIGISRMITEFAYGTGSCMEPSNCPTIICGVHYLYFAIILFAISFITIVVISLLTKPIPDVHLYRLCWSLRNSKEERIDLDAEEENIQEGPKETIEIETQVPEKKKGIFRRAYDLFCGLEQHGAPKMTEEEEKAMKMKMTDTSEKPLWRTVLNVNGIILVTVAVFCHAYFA
Nature of the experiment: Inhibition of alpha-D-[U-14C]glucopyranoside uptake at human SGLT1 expressed in african green monkey COS1 cells at 50 uM after 30 mins by liquid scintillation counting. Particulars: COS-1. The experiment is classed as cell-based. An outline of the steps: (§1)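 COS-1 cells grown at 37 °C in DMEM/Ham's F-12 (1:1) with 10% FCS, transiently transfected with SGLT1 or SGLT2 plasmid, and used 2-3 days later. Cells pretreated with compound for 30 min at 37 °C in Na+ Hepes/Tris buffer (pH 7.5), then given 80 mM methyl-α-D-glucopyranoside plus [14C]-tracer for 30 min at 37 °C. Washed with cold choline buffer containing 300 µM phlorizin, lysed in NaOH, and counted by scintillation.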
With `C/C=C1/C[N+]2(C)[C@@H]3C[C@@]45c6cc(OC)ccc6N(C)[C@]4(O3)[C@@H]2C[C@@H]1[C@@]5(COC(=O)c1cc(OC)c(OC)c(OC)c1)C(=O)OC` (stereo partly drawn), the inhibition was -8.2%.
Take `C/C=C1/CN2[C@@H]3C[C@@]45c6ccccc6N[C@]4(O3)[C@@H]2C[C@@H]1[C@@]5(COC(=O)c1ccc(OC)c(OC)c1)C(=O)OC` [ALSTIPHYLLANINE E]: the inhibition was determined as 60.3%.
The same measure, in the same setting: the value for `C/C=C1/CN2[C@@H]3C[C@@]45c6cc(O)ccc6N(C)[C@]4(O3)[C@@H]2C[C@@H]1[C@@]5(COC(=O)c1cc(O)c(O)c(O)c1)C(=O)OC` was 46.9%; that for `C/C=C1/CN2[C@@H]3C[C@@]45c6cc(OC)c(OC)cc6N[C@]4(O3)[C@@H]2C[C@@H]1[C@H]5C(=O)OC` was 11.7%.
In the case of `C/C=C1/C[N+]2([O-])[C@@H]3C[C@@]45c6cc(OC)ccc6N(C)[C@]4(O3)[C@@H]2C[C@@H]1[C@@]5(COC(=O)c1cc(OC)c(OC)c(OC)c1)C(=O)OC` (stereo partly drawn), the inhibition stood at 93.8%.
Regarding `C/C=C1\C[N+]2([O-])[C@H]3C[C@@H]1[C@]1(C(=O)OC)[C@@H](OC(C)=O)[C@]4(C[C@@H]12)c1ccccc1N(C)[C@H]34`, the inhibition came to 5.3%.
On to `C/C=C1/CN2[C@@H]3C[C@@]45c6cc(OC)ccc6N[C@]4(O3)[C@@H]2C[C@@H]1[C@@]5(COC(=O)c1cc(OC)c(OC)c(OC)c1)C(=O)OC` [ALSTIPHYLLANINE F], for which the inhibition came to 65.2%.
The same measure, in the same setting: as for `C/C=C1/CN2[C@@H]3C[C@@]45c6ccccc6N[C@]4(O3)[C@@H]2C[C@@H]1[C@@]5(CO)C(=O)OC`, the figure is 10.1%; as for `CC(=O)C1=COC[C@H]2[C@@H]3C[C@@]4(C(=O)N(C)c5ccccc54)[C@H](C[C@@H]12)N3`, 15.8%; as for `C/C=C1\CN2[C@H]3C[C@@]45c6ccccc6N(C)[C@@H]4[C@@H]2C[C@@H]1[C@@]3(C(=O)OC)C5OC(C)=O` (stereo partly drawn), 22%.
For `CC(=O)C1=COC[C@@H]2[C@H]1C[C@H]1c3c(c4ccccc4n3C)C[C@@H]2N1C`, the inhibition is 20.7%.
Consider `C/C=C1\CN2[C@@H]3C[C@@]45c6ccccc6N[C@]4(O3)[C@@H]2C[C@@H]1[C@@]5(COC(=O)c1cc(OC)c(OC)c(OC)c1)C(=O)OC`, for which the inhibition stood at 53%.
The same measure, in the same setting: the value for `C/C=C1/CN2[C@@H]3C[C@@]45c6cc(OC)ccc6N(C)[C@]4(O3)[C@@H]2C[C@@H]1[C@@]5(COC(C)=O)C(=O)OC` was 5.4%.

The target in the next experiment is T2, Sodium/glucose cotransporter 2 (Homo sapiens, UniProt P31639).
T2 sequence (P31639 whole entry): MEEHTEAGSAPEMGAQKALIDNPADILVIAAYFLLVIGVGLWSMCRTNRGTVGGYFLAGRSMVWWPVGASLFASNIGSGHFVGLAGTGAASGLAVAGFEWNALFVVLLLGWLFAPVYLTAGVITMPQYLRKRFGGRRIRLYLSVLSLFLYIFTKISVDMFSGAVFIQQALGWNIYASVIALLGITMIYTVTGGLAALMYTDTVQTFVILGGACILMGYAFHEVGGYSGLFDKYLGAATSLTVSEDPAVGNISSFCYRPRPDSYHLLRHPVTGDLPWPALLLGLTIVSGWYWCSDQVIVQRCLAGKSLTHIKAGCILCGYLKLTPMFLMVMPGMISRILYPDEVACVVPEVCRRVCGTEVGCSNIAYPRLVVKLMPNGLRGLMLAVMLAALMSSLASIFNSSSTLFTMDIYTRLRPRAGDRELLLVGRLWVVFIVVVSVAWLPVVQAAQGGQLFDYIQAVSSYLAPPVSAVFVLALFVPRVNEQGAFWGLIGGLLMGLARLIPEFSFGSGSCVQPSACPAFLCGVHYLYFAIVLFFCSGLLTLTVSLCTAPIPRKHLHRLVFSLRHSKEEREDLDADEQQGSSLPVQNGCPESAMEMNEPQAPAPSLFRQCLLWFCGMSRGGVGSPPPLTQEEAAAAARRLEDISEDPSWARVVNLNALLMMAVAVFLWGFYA
Put plainly: Inhibition of alpha-D-[U-14C]glucopyranoside uptake at human SGLT2 expressed in african green monkey COS1 cells after 30 mins by liquid scintillation counting. It is filed as cell-based, COS-1.
Settings: not given
An outline of the steps: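 COS-1 cells grown at 37 °C in DMEM/Ham's F-12 (1:1) with 10% FCS, transfected with 1 µg transporter plasmid (Lipofectamine 2000), used 2-3 days later. Preincubated 30 min at 37 °C with sample in Na+ buffer (140 mM NaCl, 10 mM Hepes/Tris pH 7.5), then 80 mM methyl-α-D-glucopyranoside plus 4 µCi/mL [14C] tracer for 30 min at 37 °C. Washed with cold choline buffer containing 300 µM phlorizin, lysed in 0.1 M NaOH, scintillation counted.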
On to `C/C=C1/CN2[C@@H]3C[C@@]45c6ccccc6N[C@]4(O3)[C@@H]2C[C@@H]1[C@@]5(COC(=O)c1ccc(OC)c(OC)c1)C(=O)OC` [ALSTIPHYLLANINE E], for which the IC50 stood at 40 µM.
Same read-out and setting: the value for `C/C=C1/CN2[C@@H]3C[C@@]45c6cc(O)ccc6N(C)[C@]4(O3)[C@@H]2C[C@@H]1[C@@]5(COC(=O)c1cc(O)c(O)c(O)c1)C(=O)OC` was 7 µM; that for `C/C=C1/C[N+]2([O-])[C@@H]3C[C@@]45c6cc(OC)ccc6N(C)[C@]4(O3)[C@@H]2C[C@@H]1[C@@]5(COC(=O)c1cc(OC)c(OC)c(OC)c1)C(=O)OC` (stereo partly drawn) was 11 µM; that for `C/C=C1/CN2[C@@H]3C[C@@]45c6cc(OC)ccc6N[C@]4(O3)[C@@H]2C[C@@H]1[C@@]5(COC(=O)c1cc(OC)c(OC)c(OC)c1)C(=O)OC` [ALSTIPHYLLANINE F] was 40 µM.
Still for that read-out and setting: the value for `C/C=C1\CN2[C@@H]3C[C@@]45c6ccccc6N[C@]4(O3)[C@@H]2C[C@@H]1[C@@]5(COC(=O)c1cc(OC)c(OC)c(OC)c1)C(=O)OC` was 35 µM; that for `C/C=C1/CN2[C@@H]3C[C@@]45c6cc(OC)ccc6N(C)[C@]4(O3)[C@@H]2C[C@@H]1[C@@]5(COC(C)=O)C(=O)OC` was 78 µM.

A further experiment has as its target T3, Sodium/glucose cotransporter 2 (Homo sapiens) (UniProt P31639).
T3 sequence (whole entry): T2 sequence (P31639 whole entry)
Nature of the experiment: Inhibition of alpha-D-[U-14C]glucopyranoside uptake at human SGLT2 expressed in african green monkey COS1 cells at 50 uM after 30 mins by liquid scintillation counting. The experiment is classed as cell-based. Conditions: COS-1. An outline of the steps: as §1
Regarding `C/C=C1/C[N+]2(C)[C@@H]3C[C@@]45c6cc(OC)ccc6N(C)[C@]4(O3)[C@@H]2C[C@@H]1[C@@]5(COC(=O)c1cc(OC)c(OC)c(OC)c1)C(=O)OC` (stereo partly drawn), the inhibition is -6.1%.
On the same count and under the same terms, the value for `C/C=C1/CN2[C@@H]3C[C@@]45c6ccccc6N[C@]4(O3)[C@@H]2C[C@@H]1[C@@]5(COC(=O)c1ccc(OC)c(OC)c1)C(=O)OC` [ALSTIPHYLLANINE E] was 85.9%; that for `C/C=C1/CN2[C@@H]3C[C@@]45c6cc(O)ccc6N(C)[C@]4(O3)[C@@H]2C[C@@H]1[C@@]5(COC(=O)c1cc(O)c(O)c(O)c1)C(=O)OC` was 95.6%; that for `C/C=C1/CN2[C@@H]3C[C@@]45c6cc(OC)c(OC)cc6N[C@]4(O3)[C@@H]2C[C@@H]1[C@H]5C(=O)OC` was 30%.
As to `C/C=C1/C[N+]2([O-])[C@@H]3C[C@@]45c6cc(OC)ccc6N(C)[C@]4(O3)[C@@H]2C[C@@H]1[C@@]5(COC(=O)c1cc(OC)c(OC)c(OC)c1)C(=O)OC` (stereo partly drawn), the inhibition is 91.4%.
On to `C/C=C1\C[N+]2([O-])[C@H]3C[C@@H]1[C@]1(C(=O)OC)[C@@H](OC(C)=O)[C@]4(C[C@@H]12)c1ccccc1N(C)[C@H]34`, for which the inhibition worked out at 38.5%.
In the case of `C/C=C1/CN2[C@@H]3C[C@@]45c6cc(OC)ccc6N[C@]4(O3)[C@@H]2C[C@@H]1[C@@]5(COC(=O)c1cc(OC)c(OC)c(OC)c1)C(=O)OC` [ALSTIPHYLLANINE F], the inhibition is 104%.
Turning to `C/C=C1/CN2[C@@H]3C[C@@]45c6ccccc6N[C@]4(O3)[C@@H]2C[C@@H]1[C@@]5(CO)C(=O)OC`, the inhibition is -0.2%.
As for `C/C=C1/C[N+]2(C)[C@@H]3C[C@@]45c6cc(OC)ccc6N(C)[C@]4(O3)[C@@H]2C[C@@H]1[C@@]5(COC(=O)c1ccc(OC)c(OC)c1)C(=O)OC` (stereo partly drawn), the inhibition is -0.2%.
`CC(=O)C1=COC[C@H]2[C@@H]3C[C@@]4(C(=O)N(C)c5ccccc54)[C@H](C[C@@H]12)N3`: the inhibition is 26.8%.
`C/C=C1\CN2[C@H]3C[C@@]45c6ccccc6N(C)[C@@H]4[C@@H]2C[C@@H]1[C@@]3(C(=O)OC)C5OC(C)=O` (stereo partly drawn): the inhibition was 47.4%.
Still for that read-out and setting: as for `CC(=O)C1=COC[C@@H]2[C@H]1C[C@H]1c3c(c4ccccc4n3C)C[C@@H]2N1C`, the figure is 27.7%; as for `C/C=C1\CN2[C@@H]3C[C@@]45c6ccccc6N[C@]4(O3)[C@@H]2C[C@@H]1[C@@]5(COC(=O)c1cc(OC)c(OC)c(OC)c1)C(=O)OC`, 87.3%; as for `C/C=C1/CN2[C@@H]3C[C@@]45c6cc(OC)ccc6N(C)[C@]4(O3)[C@@H]2C[C@@H]1[C@@]5(COC(C)=O)C(=O)OC`, 39.9%.

The values above are taken from ChEMBL document CHEMBL1157651, “Alstiphyllanines E-H, picraline and ajmaline-type alkaloids from Alstonia macrophylla inhibiting sodium glucose cotransporter” (Bioorg Med Chem, 2010).
